In ChEMBL document CHEMBL3351297, “In Vitro Antibacterial Activity of Prenylated Guanidine Alkaloids from Pterogyne nitens and Synthetic Analogues” (2014):
In brackets after ≈: the same amount, converted by molar mass.

Tests used:
[1] = test system: Staphylococcus aureus; assay: Antimicrobial activity against multi-drug-resistant Staphylococcus aureus SA-1199B expressing NorA efflux pump assessed as absence of growth after 18 hrs by MTT assay; format: functional
How it was run: (§1)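 Strains were pre-grown on nutrient agar for 24 h at 37 °C. Inoculum was 1 × 10^6 cfu/mL in normal saline, set against a 0.5 McFarland standard. Compounds were dissolved in DMSO and serially diluted in cation-adjusted Mueller-Hinton broth (20 mg/L Ca2+, 10 mg/L Mg2+) over 512 to 0.5 mg/L. Plates ran 18 h at 37 °C. MTT was added for 20 min; blue meant growth. MIC is the lowest concentration without growth.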

[2] = test system: Staphylococcus aureus; assay: Antimicrobial activity against methicillin-resistant Staphylococcus aureus XU212 assessed as absence of growth after 18 hrs by MTT assay; format: functional; conditions: XU212, 18 h; how it was run: as §1
[3] = test system: Staphylococcus aureus; assay: Antimicrobial activity against Staphylococcus aureus ATCC25943 assessed as absence of growth after 18 hrs by MTT assay; format: functional; conditions: ATCC25943, 18 h; how it was run: as §1
[4] = test system: Staphylococcus aureus; assay: Antimicrobial activity against methicillin-resistant Staphylococcus aureus EMRSA-15 assessed as absence of growth after 18 hrs by MTT assay; format: functional; conditions: EMRSA-15, 18 h; how it was run: as §1
[5] = test system: Staphylococcus aureus; assay: Antimicrobial activity against methicillin-resistant Staphylococcus aureus EMRSA-16 assessed as absence of growth after 18 hrs by MTT assay; format: functional; conditions: EMRSA-16, 18 h; how it was run: as §1
[6] = test system: Staphylococcus aureus; assay: Antimicrobial activity against macrolide-resistant Staphylococcus aureus RN4220 assessed as absence of growth after 18 hrs by MTT assay; conditions: RN4220, 18 h
[7] = test system: Staphylococcus aureus; assay: Bactericidal activity against multi-drug-resistant Staphylococcus aureus SA-1199B expressing NorA efflux pump incubated for 24 hrs followed by transfer to Petri dishes and measured after 24 hrs; conditions: read-out: MBC99.9

SMILES	MIC [1]	MIC [2]	MIC [3]	MIC [4]	MIC [5]	MIC [6]	MBC [7]
CC(C)=CCN=C(N)N [GALEGINE]	4 µg/mL (≈ 31.4 µM)	4 µg/mL (≈ 31.4 µM)	4 µg/mL (≈ 31.4 µM)	4 µg/mL (≈ 31.4 µM)	4 µg/mL (≈ 31.4 µM)	4 µg/mL (≈ 31.4 µM)	4 µg/mL (≈ 31.4 µM)
CC(C)=CCC/C(C)=C/C=N/C(N)N	32 µg/mL (≈ 164 µM)	8 µg/mL (≈ 41 µM)	16 µg/mL (≈ 81.9 µM)	16 µg/mL (≈ 81.9 µM)	8 µg/mL (≈ 41 µM)	16 µg/mL (≈ 81.9 µM)	
CC(C)=C/C=C/C1(C)CCN=C(N)N1 (configuration not stated) [NITENSIDINE E]	32 µg/mL (≈ 166 µM)	8 µg/mL (≈ 41.4 µM)	16 µg/mL (≈ 82.8 µM)	32 µg/mL (≈ 166 µM)	8 µg/mL (≈ 41.4 µM)	16 µg/mL (≈ 82.8 µM)	
CC(C)=CCN=C(NCC=C(C)C)NCC=C(C)C	> 512 µg/mL	> 512 µg/mL	> 512 µg/mL	> 512 µg/mL	> 512 µg/mL	> 512 µg/mL	
CC(C)=CCNC(=N)NCC=C(C)C [PTEROGYNIDINE]	4 µg/mL (≈ 20.5 µM)	4 µg/mL (≈ 20.5 µM)	4 µg/mL (≈ 20.5 µM)	4 µg/mL (≈ 20.5 µM)	4 µg/mL (≈ 20.5 µM)	4 µg/mL (≈ 20.5 µM)	4 µg/mL (≈ 20.5 µM)
CC(C)=CCC/C(C)=C/CNC(=N)NC/C=C(\C)CCC=C(C)C [NITENSIDINE A]	32 µg/mL (≈ 96.5 µM)	8 µg/mL (≈ 24.1 µM)	16 µg/mL (≈ 48.3 µM)	16 µg/mL (≈ 48.3 µM)	8 µg/mL (≈ 24.1 µM)	16 µg/mL (≈ 48.3 µM)	
CCn1cc(C(=O)O)c(=O)c2cc(F)c(N3CCNCC3)cc21 [NORFLOXACIN]	32 µg/mL (≈ 100 µM)	8 µg/mL (≈ 25.1 µM)	0.5 µg/mL (≈ 1.57 µM)	0.5 µg/mL (≈ 1.57 µM)	128 µg/mL (≈ 401 µM)	0.5 µg/mL (≈ 1.57 µM)	
CC(C)=CCC/C(C)=C/CN(C)C(=N)N(C)C/C=C(\C)CCC=C(C)C [NITENSIDINE C]	32 µg/mL (≈ 89 µM)	8 µg/mL (≈ 22.2 µM)	16 µg/mL (≈ 44.5 µM)	32 µg/mL (≈ 89 µM)	8 µg/mL (≈ 22.2 µM)	16 µg/mL (≈ 44.5 µM)	
CC(C)=CCC/C(C)=C/CNC(=O)NC/C=C(\C)CCC=C(C)C	> 512 µg/mL	> 512 µg/mL	> 512 µg/mL	> 512 µg/mL	> 512 µg/mL	> 512 µg/mL	
CC(C)=CCC/C(C)=C/CNC(=S)NC/C=C(\C)CCC=C(C)C	128 µg/mL (≈ 367 µM)	128 µg/mL (≈ 367 µM)	128 µg/mL (≈ 367 µM)	> 512 µg/mL	32 µg/mL (≈ 91.8 µM)	128 µg/mL (≈ 367 µM)	
